Tests used:
[1] = Inhibition of gamma-secretase
[2] = system: Mus musculus; test: Antialzheimer activity in Tg2576 mouse assessed as reduction in brain amyloid-beta40 level at 200 umol/kg, po measured at 180 mins; type: functional; conditions: 3 h
Procedure, shortened: (§1)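 Transgenic mice received a single 200 µmol/kg dose. […] Test-compound concentrations in brain and plasma (nM) were measured at the same time point.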

[3] = system: Liver; test: Metabolic stability in mouse liver microsomes; type: ADME, Microsome
[4] = Drug uptake in Tg2576 mouse brain at 200 umol/kg, po measured at 180 mins; type: ADME, organism-based; conditions: read-out: Drug uptake; procedure, shortened: as §1
[5] = system: Liver microsomes; test: Metabolic stability in human liver microsomes; type: ADME, Microsome
[6] = Inhibition of gamma-secretase-mediated amyloid beta42 production by GS H4-8 SW1-42 assay
[7] = system: Mus musculus; test: Antialzheimer activity in Tg2576 mouse assessed as reduction in plasma amyloid-beta40 level at 200 umol/kg, po measured at 180 mins; type: functional; conditions: 3 h; procedure, shortened: as §1
[8] = Plasma concentration in Tg2576 mouse at 200 umol/kg, po measured at 180 mins; type: ADME, organism-based; procedure, shortened: as §1
[9] = target: Gamma-secretase; test: Inhibition of human gamma-secretase expressed in IMR32 cell membranes using MBPC-125 Swedish as substrate assessed as inhibition of amyloid beta40 production after 2 hrs by ELISA; conditions: imr-32

Compound	IC50 ([6]; read-out: IC50) [nM]	also measured
NC(=O)[C@@H](CCC(F)(F)F)N(Cc1ccc(-c2ncon2)cc1F)S(=O)(=O)c1ccc(Cl)cc1	–	IC50 [1]: 0.3 nM
N#Cc1ccc(CN([C@H](CC2CC2)C(N)=O)S(=O)(=O)c2ccc(Cl)cc2)cc1	0.94	inhibition in vivo at 200 µmol/kg [2]: 75%; Stability [3]: 0.17 nmol/min/mg; concentration at 3 h [4]: 2800 nM; Stability [5]: 0.16 nmol/min/mg; inhibition in vivo at 200 µmol/kg [7]: 81%; concentration at 3 h [8]: 8600 nM
COc1ccc(CN([C@H](CC(C)C)C(N)=O)S(=O)(=O)c2ccc(Cl)cc2)cc1	–	IC50 [9]: 0.19 nM
COc1ccc(CN([C@@H](CC(C)C)C(N)=O)S(=O)(=O)c2ccc(Cl)cc2)cc1	315	–
COc1ccc(CN([C@H](CC(C)C)C(=O)N(C)C)S(=O)(=O)c2ccc(Cl)cc2)cc1	1100	–
CNC(=O)[C@@H](CC(C)C)N(Cc1ccc(OC)cc1)S(=O)(=O)c1ccc(Cl)cc1	380	–
COc1ccc(CN([C@H](CC(C)C)C(=O)NO)S(=O)(=O)c2ccc(Cl)cc2)cc1F	19	–
COc1ccc(CN([C@H](CC(C)C)C(=O)N(C)OC)S(=O)(=O)c2ccc(Cl)cc2)cc1	160	–
COc1ccc(CN([C@H](CC(C)C)C(=O)NN)S(=O)(=O)c2ccc(Cl)cc2)cc1	53	–
CC(C)C[C@H](C(=O)NN)N(Cc1ccc(C(F)(F)F)cc1)S(=O)(=O)c1ccc(Cl)cc1	110	–
COc1ccc(CN([C@H](CC(C)C)c2nc(C)no2)S(=O)(=O)c2ccc(Cl)cc2)cc1	2200	–
COc1ccc(CN([C@H](CC(C)C)c2nc(C)ns2)S(=O)(=O)c2ccc(Cl)cc2)cc1	1200	–
COc1ccc(CN([C@H](CC(C)C)C(=O)O)S(=O)(=O)c2ccc(Cl)cc2)cc1F	220	–
COc1ccc(CN(C(=O)c2ccc(Cl)cc2)[C@H](CC(C)C)C(N)=O)cc1F	–	IC50 [6]: Not Active
COc1ccc(CN(C(=O)Nc2ccccc2)[C@H](CC(C)C)C(N)=O)cc1F	1100	–
COc1ccc(CN([C@H](CC(C)C)C(N)=O)S(=O)(=O)c2ccccc2)cc1F	1.7	–
COc1ccc(CN([C@H](CC(C)C)C(N)=O)S(=O)(=O)c2ccc(Cl)cc2)cc1F	0.15	–
COc1ccc(CN([C@H](CC(C)C)C(N)=O)S(=O)(=O)c2cccc(Cl)c2)cc1F	7	–
COc1ccc(CN([C@H](CC(C)C)C(N)=O)S(=O)(=O)c2ccc(F)cc2)cc1F	0.26	–
CC(C)C[C@H](C(N)=O)N(Cc1ccc(C#N)cc1)S(=O)(=O)c1ccc(F)cc1	2.7	–
COc1ccc(CN([C@H](CC(C)C)C(N)=O)S(=O)(=O)c2ccc(C)cc2)cc1F	0.45	–

Compound	IC50 ([6]; read-out: IC50) [nM]	also measured
Cc1ccc(S(=O)(=O)N(Cc2ccc(C#N)cc2)[C@H](CC(C)C)C(N)=O)cc1	2.8	–
COc1ccc(CN([C@H](CC(C)C)C(N)=O)S(=O)(=O)c2cccc(C)c2)cc1F	9.2	–
COc1ccc(CN([C@H](CC(C)C)C(N)=O)S(=O)(=O)c2ccc(C(F)(F)F)cc2)cc1F	0.27	–
CCN([C@H](CC(C)C)C(N)=O)S(=O)(=O)c1ccc(Cl)cc1	2.3	–
CC(C)C[C@H](C(N)=O)N(CC1CCN(Cc2ccccc2)CC1)S(=O)(=O)c1ccc(Cl)cc1	17	–
CC(C)C[C@H](C(N)=O)N(CCSC(C)(C)C)S(=O)(=O)c1ccc(Cl)cc1	4.2	–
CC(C)C[C@H](C(N)=O)N(CCCCN1CCOCC1)S(=O)(=O)c1ccc(Cl)cc1	9.9	–
CC(C)C[C@H](C(N)=O)N(CCCCCCN1CCOCC1)S(=O)(=O)c1ccc(Cl)cc1	3.5	–
CC(C)C[C@H](C(N)=O)N(CCCCCCn1ccnc1)S(=O)(=O)c1ccc(Cl)cc1	4.9	–
CC(C)C[C@H](C(N)=O)N(CCCc1ccccc1)S(=O)(=O)c1ccc(Cl)cc1	0.41	–
CC(C)C[C@H](C(N)=O)N(CC1CCCCC1)S(=O)(=O)c1ccc(Cl)cc1	0.79	–
CC(C)C[C@H](C(N)=O)N(Cc1ccccc1)S(=O)(=O)c1ccc(Cl)cc1	0.35	–
COc1ccccc1CN([C@H](CC(C)C)C(N)=O)S(=O)(=O)c1ccc(Cl)cc1	23	–
COc1cccc(CN([C@H](CC(C)C)C(N)=O)S(=O)(=O)c2ccc(Cl)cc2)c1	0.59	–
CC(C)C[C@H](C(N)=O)N(Cc1ccc(C(F)(F)F)cc1)S(=O)(=O)c1ccc(Cl)cc1	0.39	–
CC(C)C[C@H](C(N)=O)N(Cc1ccc(CCl)cc1)S(=O)(=O)c1ccc(Cl)cc1	0.35	–
CC(C)C[C@H](C(N)=O)N(Cc1ccc(OC(F)(F)F)cc1)S(=O)(=O)c1ccc(Cl)cc1	0.69	–
CC(C)C[C@H](C(N)=O)N(Cc1ccc(C#N)cc1)S(=O)(=O)c1ccc(Cl)cc1	0.67	–
CC(C)C[C@H](C(N)=O)N(Cc1ccc(F)cc1)S(=O)(=O)c1ccc(Cl)cc1	0.43	–
CC(C)C[C@H](C(N)=O)N(Cc1ccc(C(C)C)cc1)S(=O)(=O)c1ccc(Cl)cc1	0.58	–
CC(C)C[C@H](C(N)=O)N(Cc1ccc(C(C)(C)C)cc1)S(=O)(=O)c1ccc(Cl)cc1	0.39	–

Compound	IC50 ([6]; read-out: IC50) [nM]	also measured
CC(C)C[C@H](C(N)=O)N(Cc1ccc(N(C)C)cc1)S(=O)(=O)c1ccc(Cl)cc1	0.27	–
CC(C)C[C@H](C(N)=O)N(Cc1ccc(CN(C)C)cc1)S(=O)(=O)c1ccc(Cl)cc1	7.7	–
CC(C)C[C@H](C(N)=O)N(Cc1ccc(F)c(F)c1)S(=O)(=O)c1ccc(Cl)cc1	0.44	–
CC(C)C[C@H](C(N)=O)N(Cc1cc(F)cc(F)c1)S(=O)(=O)c1ccc(Cl)cc1	0.62	–
COc1ccc(CN(CC(N)=O)S(=O)(=O)c2ccc(Cl)cc2)cc1F	2000	–
COc1ccc(CN([C@H](C)C(N)=O)S(=O)(=O)c2ccc(Cl)cc2)cc1F	5.3	–
CC[C@H](C(N)=O)N(Cc1ccc(C#N)cc1)S(=O)(=O)c1ccc(Cl)cc1	4.4	–
CCC[C@H](C(N)=O)N(Cc1ccc(C#N)cc1)S(=O)(=O)c1ccc(Cl)cc1	2.6	–
CCC[C@H](C(N)=O)N(Cc1ccc(OC)c(F)c1)S(=O)(=O)c1ccc(Cl)cc1	0.52	inhibition in vivo at 200 µmol/kg [2]: 72%; Stability [3]: 0.3 nmol/min/mg; concentration at 3 h [4]: 380 nM; Stability [5]: 0.3 nmol/min/mg; inhibition in vivo at 200 µmol/kg [7]: 41%; concentration at 3 h [8]: 840 nM
CCCC[C@H](C(N)=O)N(Cc1ccc(C#N)cc1)S(=O)(=O)c1ccc(Cl)cc1	1	–
COc1ccc(CN([C@@H](C(N)=O)C(C)C)S(=O)(=O)c2ccc(Cl)cc2)cc1F	1.4	–
NC(=O)[C@@H](CC1CC1)N(Cc1ccc(C(F)(F)F)cc1)S(=O)(=O)c1ccc(Cl)cc1	0.68	inhibition in vivo at 200 µmol/kg [2]: 78%; Stability [3]: 0.27 nmol/min/mg; concentration at 3 h [4]: 6300 nM; Stability [5]: 0.23 nmol/min/mg; inhibition in vivo at 200 µmol/kg [7]: 65%; concentration at 3 h [8]: 3600 nM
C=CC[C@H](C(N)=O)N(Cc1ccc(OC)c(F)c1)S(=O)(=O)c1ccc(Cl)cc1	0.35	–
COc1ccc(CN([C@H](Cc2ccccc2)C(N)=O)S(=O)(=O)c2ccc(Cl)cc2)cc1	390	–
CSCC[C@H](C(N)=O)N(Cc1ccc(C#N)cc1)S(=O)(=O)c1ccc(Cl)cc1	19	–
C[S+]([O-])CC[C@H](C(N)=O)N(Cc1ccc(C#N)cc1)S(=O)(=O)c1ccc(Cl)cc1 (stereo not given in full)	1800	–
CS(=O)(=O)CC[C@H](C(N)=O)N(Cc1ccc(C#N)cc1)S(=O)(=O)c1ccc(Cl)cc1	4300	–
COC[C@H](C(N)=O)N(Cc1ccc(C#N)cc1)S(=O)(=O)c1ccc(Cl)cc1	48	–
CC(C)(C)C(=O)C[C@H](C(N)=O)N(Cc1ccc(C#N)cc1)S(=O)(=O)c1ccc(Cl)cc1	54	–
COc1ccc(CN([C@@H]2CCCCNC2=O)S(=O)(=O)c2ccc(Cl)cc2)cc1	–	inhibition in vivo at 200 µmol/kg [2]: 49%; Stability [3]: 0.22 nmol/min/mg; concentration at 3 h [4]: 2200 nM; Stability [5]: 0.23 nmol/min/mg; inhibition in vivo at 200 µmol/kg [7]: 47%; concentration at 3 h [8]: 280 nM
